This passage reports IC50 results from ChEMBL document CHEMBL1157237, “Methanolysis products of disorazole A1” (J Nat Prod, 2006).

pIC50: −log10 of the molar value.

Holding throughout (assay type): functional, cell-based
The test system of one test is MCF7. The test is described as follows: Antiproliferative activity against human MCF7 cells after 72 hrs by celltitre assay. The note with it: MCF7, 72 h. An outline of the steps:
(§1)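 Cells grown in RPMI 1640 with 10% FBS at 37 °C under 5% CO2, seeded in duplicate at about 5000 cells/well and left 24 h. Compounds then added as 10-fold serial dilutions for 72 h. Viability read by CellTiter-Glo luminescence. IC50 taken as the concentration giving 50% inhibition of cell growth.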

The nature of test [1]: Antiproliferative activity against human multidrug-resistant P-glycoprotein expressing NCI/ADR cells after 72 hrs by celltitre assay. The following applies: NCI/ADR-RES. Summed up:
as §1

In a further test the test system is A549. The test is described as follows: Antiproliferative activity against human A549 cells after 72 hrs by celltitre assay. The following applies: A549, 72 h. An outline of the steps:
as §1

The test system of test [2] is CCRF-CEM. Briefly: Antiproliferative activity against human multidrug-resistant P-glycoprotein expressing CCRF-CEM/PTX cells after 72 hrs by celltitre assay. Summed up: (§2)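 Cultured in RPMI 1640 with 5% FBS at 37 °C and 5% CO2. Seeded in duplicate at about 5000 cells/well and incubated 24 h before 10-fold serial compound dilutions were added for 72 h. Viability measured by CellTiter-Glo luminescence. IC50 = concentration inhibiting growth by 50%.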

Test [3] has as its system CCRF-CEM. Briefly: Antiproliferative activity against human CCRF-CEM cells after 72 hrs by celltitre assay. Summed up: as §2

As for `C/C=C/[C@H](O)C(C)(C)[C@@H]1C\C=C/C=C\C=C\[C@H](OC)Cc2nc(co2)C(=O)O[C@H](C(C)(C)[C@@H](O)/C=C/C)C/C=C\[C@@H](O)C(OC)/C=C/C=C\c2nc(co2)C(=O)O1` (stereo not given in full), the pIC50 (commonly −log10 of the IC50, conventionally taken in molar units) in the test with MCF7 is 9.62; in test [1], 8.55; with A549, 9.60; in the test on CCRF-CEM [2] it was 9.62; with CCRF-CEM [3], 9.96.
For the compound `C/C=C/[C@H](O)C(C)(C)[C@@H]1C\C=C/C=C\C=C\[C@H](OC)Cc2nc(co2)C(=O)O[C@H](C(C)(C)[C@@H](O)/C=C/C)C/C=C\[C@H]2O[C@H]2/C=C/C=C\c2nc(co2)C(=O)O1` [DISORAZOLE A1], the negative-log IC50 (pIC50) in the test with MCF7 is 9.60; in test [1], 9.28; in the test on A549, 9.51; in the test on CCRF-CEM [2] it was 10.18; in the test with CCRF-CEM [3] it was 10.15.
On the same counts, the results for `C/C=C/[C@H](O)C(C)(C)[C@@H]1C\C=C/C=C\C=C\[C@H](OC)Cc2nc(co2)C(=O)O[C@H](C(C)(C)[C@@H](O)/C=C/C)C/C=C\[C@@H](O)/C=C/C(OC)/C=C\c2nc(co2)C(=O)O1` (stereo not given in full) are 9.21, 7.55, 9.14, 8.89 and 9.48.
